Source: PMC7839511 (Antiviral Research, 2021)

Columns and labels:
Format in all cases: biochemical
[1] = target: rhinovirus HRV3C protease (Human rhinovirus 14, UniProt P03303); assay: 3CLpro and HRV3C duplex SAMDI-MS assay, HRV3C readout
In short: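 Enzymes preincubated 30 min with test compound. Biotinylated cognate peptides added (10 µM each, final). Reaction ran 30 min, then formic acid quench and bicarbonate neutralisation. Captured on SAMDI chips for 1 h; product conversion AUCprod/(AUCInt Stnd + AUCprod).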

[2] = target: Human Cathepsin L (Homo sapiens, UniProt P07711); assay: Human cathepsin L assay; details: FRET Cathepsin L IC50, 10 pM human cathepsin L, 2 μM Z-FR-AMC, pH 5.5
In short: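 Human enzyme, 10 pM final, preincubated 30 min with test compound at ambient temperature in 20 mM sodium acetate, 1 mM EDTA, 0.005% Brij-35, 5 mM DTT, pH5.5. Started with 2 μM Z-FR-AMC (final). Fluorescence (355/460 excitation/emission) read at 2-min intervals over 30 min. IC50 from four-parameter curve fit.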

[3] = target: SARS-CoV-2 3CLpro (Severe acute respiratory syndrome coronavirus 2, UniProt P0DTD1); details: duplex SAMDI-MS assay

Sequence of Human Cathepsin L (P07711 114-333): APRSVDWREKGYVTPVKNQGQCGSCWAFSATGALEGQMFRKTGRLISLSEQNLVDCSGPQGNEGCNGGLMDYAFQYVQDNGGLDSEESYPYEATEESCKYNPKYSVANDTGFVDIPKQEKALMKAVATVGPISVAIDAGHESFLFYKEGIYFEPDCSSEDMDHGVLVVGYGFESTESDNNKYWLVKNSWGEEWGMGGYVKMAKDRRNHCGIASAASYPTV
Sequence of rhinovirus HRV3C protease (P03303 1538-1719 limits assumed): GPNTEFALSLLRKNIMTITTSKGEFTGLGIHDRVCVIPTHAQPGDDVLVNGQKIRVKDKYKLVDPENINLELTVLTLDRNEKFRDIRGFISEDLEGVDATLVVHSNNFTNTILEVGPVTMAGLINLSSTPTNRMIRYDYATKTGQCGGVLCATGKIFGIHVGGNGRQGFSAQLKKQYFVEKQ

Structure (SMILES)	IC50 [1] [nM]	IC50 [2] [nM]	inhibition of 3CLpro (in words) [3]
CC(C)(C)NC(=O)N[C@H](C(=O)N1C[C@H]2[C@@H]([C@H]1C(=O)NC(CC1CCC1)C(=O)C(N)=O)C2(C)C)C(C)(C)C (some centres unmarked) [Boceprevir]	> 100000	2300	
CCOC(=O)/C=C/[C@H](C[C@@H]1CCNC1=O)NC(=O)[C@@H](CC(=O)[C@@H](NC(=O)c1cc(C)on1)C(C)C)Cc1ccc(F)cc1 [Rupintrivir]	1.04	4400	no observed inhibition
